MrgX1 allo act: allosterically activates human MrgX1 receptor signaling; MrgX1-HEK293, Fluo-4 calcium flux, FDSS; active compounds read high; 0.63% of 310,000 active; B-score at 10 µM;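 active = plate-corrected calcium response at least 3 library SD above typical, normal starting fluorescence, not activating the receptor alone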;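 note: compound read alongside a low EC10 to EC30 dose of BAM8-22 agonist; peak minus trough fluorescence over baseline measured at the second addition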
Target sequence (Q96LB2 whole entry, looked up): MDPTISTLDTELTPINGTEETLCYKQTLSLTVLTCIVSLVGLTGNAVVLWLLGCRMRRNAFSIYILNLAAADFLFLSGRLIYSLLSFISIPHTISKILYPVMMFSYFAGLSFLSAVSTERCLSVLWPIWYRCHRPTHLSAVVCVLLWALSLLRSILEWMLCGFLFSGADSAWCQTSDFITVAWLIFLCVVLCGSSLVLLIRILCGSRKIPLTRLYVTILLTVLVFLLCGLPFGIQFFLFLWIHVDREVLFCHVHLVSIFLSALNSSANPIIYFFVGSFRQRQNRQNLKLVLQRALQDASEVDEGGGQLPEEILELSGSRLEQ
RGS4 inh: human RGS4 inhibition. HEK293 M3R/RGS4 inducible, Fluo-4 calcium flux; active compounds read high; triggered by carbachol at its EC20. B-score at 10 µM. P49798. 0.45% of 310,000 active;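 active = B-score, a plate-corrected calcium signal, over three deviations above library mean, with baseline fluorescence within five deviations of library mean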;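 note: RGS4 expression induced by doxycycline in cells with stable M3 receptor; B-score is computed from the integrated fluorescence ratio over baseline after carbachol; higher B-score means a larger calcium signal and so more RGS4 inhibition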
MrgX1 ag: activates human MrgX1 receptor signaling | MrgX1-HEK293 cells, Fluo-4 calcium fluorescence, agonist mode; active compounds read high | Q96LB2 | 0.44% of 310,000 active | B-score at 10 µM;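 active = calcium response B-score plate-corrected fluorescence ratio at least 3 library SD, with starting fluorescence B-score inside 5 SD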
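times = overnight plating, then 30 min 37 °C plus 30 min room-temperature dye loading | assay system = stable human MrgX1 HEK293 cell line | input = fifteen thousand cells per well | signal = kinetic calcium dye fluorescence, Fluo-4 NW | dosing = compound delivered in addition one of three | read-out = B-scored fluorescence response ratio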
MrgX1 antagonist: blocks BAM8-22 activation of human MrgX1 receptor; MRGX1-HEK293 calcium flux, Fluo-4, BAM8-22 antagonism; active compounds read low; B-score at 10 µM; 1.3% of 310,000 active; AID 588676;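 active = calcium-response B-score plate-corrected more than 3 library SD below zero, starting fluorescence within 5 deviations, no agonist response on first addition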;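 note: peak minus trough fluorescence over baseline after final BAM8-22 challenge near maximal dose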
RGS4 pot: RGS4 potentiation or activation; HEK293 M3R/inducible RGS4, carbachol calcium flux Fluo4; active compounds read low; B-score at 10 µM; 0.92% of 310,000 active;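 active = B-score of the integrated calcium signal more than 4 SD below the library mean, with starting fluorescence not abnormally high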;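 note: negative B-score means reduced calcium response which marks RGS4 activation or potentiation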
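Test system: HEK293 cells with stable M3R and inducible RGS4; also added: carbachol at ECmax as muscarinic agonist stimulus; schedule: dye loading 30 min 37 °C, buffer rest 30 min RT; technique: kinetic calcium fluorescence imaging with Fluo4-AM dye, 2 µM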
* hit, by the source's call; i = inactive; / = not tested or not shown. This is a sample that favours compounds with a hit; in the whole collection about 3.5% have one here.

SMILES | MrgX1 allo act | RGS4 inh | MrgX1 ag | MrgX1 antagonist | RGS4 pot
COc1ccc(CCn2nc(C)c([N+](=O)[O-])c2C)cc1 | i | i | i | -6.5* | i
N#C/C(=C\c1cccnc1)C(=O)NC1CCCCC1 | i | i | i | i | i
Cn1c(C(=O)Nc2ccc(Cl)cc2)cc2cc(Cl)ccc21 | i | i | i | i | i
Cn1nc(-c2ccc(C(=O)NC3CCCCC3)cc2)c2ccccc2c1=O | 9.5* | i | i | i | i
CC(C)CSC1=NSC2=NC(=O)/C(=C\c3ccccc3)C(=N)N12 | i | i | 27* | i | i
C/C=C\C=C/C(=O)Nc1cccc(C2=NOC3(C2)C[C@H](C(N)=O)N(C(=O)Cc2ccc([N+](=O)[O-])cc2)C3)c1 (some centres undefined) | i | i | i | i | i
CN(C)c1ncnc2sc(-c3ccccc3)cc12 | i | i | i | -7.1* | i
O=C(CNS(=O)(=O)c1ccccc1)NCc1ccco1 | i | i | i | i | i
COc1cc(C)ccc1OCCOCCN(C)Cc1ccccc1 | i | i | i | -6.5* | i
CC(O)(C#CCN1CCCCC1)c1ccccc1 (centres undefined) | i | i | i | i | i
Cc1c(C(=O)NCCC2=CCCCC2)sc2ncnc(N3CCCCC3C)c12 (centres undefined) | i | i | i | i | i
COc1ccccc1NC1=C(Cl)C(=O)N(c2ccccc2)C1=O | 11* | i | i | i | i
COc1cccc(OC)c1C(=O)Nc1ccccc1N1CCCC1 | i | i | i | i | i
CCOC(=O)C1CCCN(C(=O)c2ccc(-c3ccc([N+](=O)[O-])cc3)o2)C1 (centres undefined) | i | i | i | i | -9*
O=C(CN(Cc1ccccc1)C(=O)CCC(=O)Nc1ccccn1)NCc1ccc(F)cc1 | i | i | i | i | i
CC1=CC(=O)C=C(C)C1=NOc1ccc([N+](=O)[O-])cc1 | i | i | 33* | i | i
O=C(Nc1cccc(CNCCc2c[nH]c3ccccc23)c1)c1ccccc1Cl | i | i | i | i | i
CCCC/C(O)=C1\C(=O)CC(C)(C)CC1=NCCCCCC(=O)O | i | i | i | i | i
CCC(C(=O)O/N=C(\N)c1cccc(C)c1)c1ccccc1 (centres undefined) | i | i | i | i | -9.5*
COc1ccccc1CNC(c1ccccc1)c1ccccc1 | i | i | i | i | i
COc1cc(C(CCN2CCCCC2)c2c(OC)cc(OC)c3c(C)cc(=O)oc23)cc(OC)c1OC (centres undefined) | i | i | i | i | i
O=C(NC1CCCCCC1)c1ccc(CS(=O)Cc2cccc(Cl)c2)o1 (centres undefined) | i | i | i | i | i
CC(C)Cc1ccc(C(C)C(=O)OCC(=O)c2c[nH]c3ccccc23)cc1 (centres undefined) | i | i | i | i | -7.3*
COc1ccc(-c2cc(C(=O)Nc3cc(S(=O)(=O)N4CCOCC4)ccc3N3CCOCC3)c3ccccc3n2)cc1 | i | i | i | i | -7*
Cc1ccc(Cn2c(-c3nonc3N)nc3ccccc32)cc1 | i | i | i | i | i
SMILES | MrgX1 allo act | RGS4 inh | MrgX1 ag | MrgX1 antagonist | RGS4 pot
NC1=NC[C@@H](Cc2ccc(O)cc2)N1CCc1cccc2ccccc12 | i | i | i | i | i
CC(=O)Nc1ccc(NC(=O)CCC(=O)OCC(=O)c2ccc(C)c([N+](=O)[O-])c2)cc1 | i | i | i | -5.6* | i
Cc1coc2c(C)c3oc(=O)c(CCC(=O)NCCN4CCOCC4)c(C)c3cc12 | i | i | i | i | -7*
COc1ccc(NS(=O)(=O)c2cccs2)cc1S(=O)(=O)N1CCOCC1 | i | i | i | i | i
O=C(NCc1ccco1)c1cc2c(s1)CCCCC2 | i | i | i | i | -7.1*
CC(=O)c1cccc(NC(=O)Nc2ccc3c(c2)OCO3)c1 | i | i | i | i | i
CCc1nccn1CCC(=O)N1CCCC(N2CCN(c3ccccc3C)CC2)C1 (centres undefined) | i | i | i | i | i

Assay outcomes: PubChem BioAssay, Johns Hopkins Ion Channel Center
